In paper PMC3525873 (British Journal of Pharmacology, 2012):

Assays:
Assay type in all cases: cell-based
NFAT = assay: GFP-NFAT translocation in RBL-2H3 cells; settings: 10 μM, thapsigargin 1 μM then 2 mM Ca2+ re-addition
Method in brief: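 RBL-2H3 cells electroporated with GFP-NFAT (20 μg DNA, 300 V, 275 μF) 12–18 h beforehand, on coverslips. In nominally Ca2+-free buffer, stores depleted with 1 μM thapsigargin for 5 min, then 2 mM CaCl2 added. Test compound at 10 μM in all buffers. Basal taken before depletion. Cells fixed in paraformaldehyde with DAPI-stained nuclei. Nuclear/cytosolic GFP intensity ratio measured; ≥18 cells per condition.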

TRPC3 = target: T1, TRPC3 (Homo sapiens, UniProt Q13507); assay: Patch-clamp of TRPC3 currents in HEK293 cells transiently expressing TRPC3; settings: 3 μM pre-incubation, carbachol
T1 sequence (Q13507 74-921 limits assumed): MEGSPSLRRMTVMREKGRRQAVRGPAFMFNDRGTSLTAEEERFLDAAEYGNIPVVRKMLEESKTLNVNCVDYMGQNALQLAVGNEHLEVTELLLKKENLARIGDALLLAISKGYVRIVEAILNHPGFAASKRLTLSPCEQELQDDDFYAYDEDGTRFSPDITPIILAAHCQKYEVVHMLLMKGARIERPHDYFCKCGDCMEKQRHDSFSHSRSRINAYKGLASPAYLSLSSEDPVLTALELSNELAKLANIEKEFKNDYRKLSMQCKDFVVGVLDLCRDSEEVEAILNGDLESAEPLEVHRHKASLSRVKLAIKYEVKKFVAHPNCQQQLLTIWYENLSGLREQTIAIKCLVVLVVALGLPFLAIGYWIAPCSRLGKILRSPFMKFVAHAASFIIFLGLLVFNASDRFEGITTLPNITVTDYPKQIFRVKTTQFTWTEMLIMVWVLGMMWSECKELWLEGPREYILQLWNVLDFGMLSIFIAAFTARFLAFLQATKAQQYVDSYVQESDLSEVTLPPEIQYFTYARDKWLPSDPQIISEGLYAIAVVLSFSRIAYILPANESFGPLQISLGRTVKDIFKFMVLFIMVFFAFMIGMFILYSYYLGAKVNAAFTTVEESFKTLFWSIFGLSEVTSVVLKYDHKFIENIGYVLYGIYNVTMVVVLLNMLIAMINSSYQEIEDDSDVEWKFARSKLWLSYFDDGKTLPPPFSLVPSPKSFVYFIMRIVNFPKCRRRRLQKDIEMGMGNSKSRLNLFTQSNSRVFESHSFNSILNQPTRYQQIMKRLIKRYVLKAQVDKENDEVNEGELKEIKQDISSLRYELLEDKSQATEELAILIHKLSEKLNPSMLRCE

RBL-2H3 cells = assay: Degranulation assay; settings: ionomycin 0.4 μM
Method in brief: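 RBL-2H3 cells grown to confluency, washed in RBL-2H3 buffer with 2 mM CaCl2, all incubations at 37°C. Test compound (3 or 10 μM) for 15 min, then ionomycin 0.4 μM final for 30 min. Stopped with 0.4 M glycine (pH 10.7), A405 read. Untreated and 2% triton-lysed cells served as basal/maximal references. n = 3 passages.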

[1] = target: CRAC currents in native RBL-2H3 cells (Rattus norvegicus, UniProt Q5M848); assay: Patch-clamp of CRAC currents in native RBL-2H3 cells; settings: for Effect on CRAC Ca2+ entry-mediating conductance: 3 μM pre-incubation
Chain of CRAC currents in native RBL-2H3 cells (Q5M848 whole entry): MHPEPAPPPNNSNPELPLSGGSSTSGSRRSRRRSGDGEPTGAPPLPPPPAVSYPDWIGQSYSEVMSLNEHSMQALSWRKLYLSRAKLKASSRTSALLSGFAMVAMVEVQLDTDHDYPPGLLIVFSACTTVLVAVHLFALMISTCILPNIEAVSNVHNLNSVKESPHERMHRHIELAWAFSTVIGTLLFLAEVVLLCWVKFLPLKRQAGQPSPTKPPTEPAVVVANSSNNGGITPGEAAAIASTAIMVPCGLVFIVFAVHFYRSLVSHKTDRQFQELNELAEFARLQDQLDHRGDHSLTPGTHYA
Method in brief: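 Whole-cell recording of native RBL-2H3 cells at room temperature. Stores depleted passively by 20 mM EGTA in the Cs-methanesulphonate pipette solution (pH 7.2). Bath contained 20 mM CaCl2 (pH 7.4). Ramps from −90 to +90 mV over 1 s, holding +30 mV. Test compound at 3 μM, pre-incubated or applied acutely. Net current (minus basal) read at −85 mV 300 s after break-in; n ≥ 6 cells.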

STIM1/Orai1 = STIM1/Orai1 (Homo sapiens, UniProt Q96D31)
Chain of STIM1/Orai1 (Q96D31 whole entry, species assumed): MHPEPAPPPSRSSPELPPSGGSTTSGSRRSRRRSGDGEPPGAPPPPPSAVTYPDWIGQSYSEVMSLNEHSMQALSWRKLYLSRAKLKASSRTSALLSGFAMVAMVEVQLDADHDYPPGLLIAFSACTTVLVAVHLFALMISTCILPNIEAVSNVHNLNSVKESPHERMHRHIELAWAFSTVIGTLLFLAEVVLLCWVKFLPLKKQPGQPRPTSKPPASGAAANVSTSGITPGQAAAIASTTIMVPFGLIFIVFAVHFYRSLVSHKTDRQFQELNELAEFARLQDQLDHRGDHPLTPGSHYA
Chain of STIM1/Orai1 (Q13586 23-685 partner, species assumed): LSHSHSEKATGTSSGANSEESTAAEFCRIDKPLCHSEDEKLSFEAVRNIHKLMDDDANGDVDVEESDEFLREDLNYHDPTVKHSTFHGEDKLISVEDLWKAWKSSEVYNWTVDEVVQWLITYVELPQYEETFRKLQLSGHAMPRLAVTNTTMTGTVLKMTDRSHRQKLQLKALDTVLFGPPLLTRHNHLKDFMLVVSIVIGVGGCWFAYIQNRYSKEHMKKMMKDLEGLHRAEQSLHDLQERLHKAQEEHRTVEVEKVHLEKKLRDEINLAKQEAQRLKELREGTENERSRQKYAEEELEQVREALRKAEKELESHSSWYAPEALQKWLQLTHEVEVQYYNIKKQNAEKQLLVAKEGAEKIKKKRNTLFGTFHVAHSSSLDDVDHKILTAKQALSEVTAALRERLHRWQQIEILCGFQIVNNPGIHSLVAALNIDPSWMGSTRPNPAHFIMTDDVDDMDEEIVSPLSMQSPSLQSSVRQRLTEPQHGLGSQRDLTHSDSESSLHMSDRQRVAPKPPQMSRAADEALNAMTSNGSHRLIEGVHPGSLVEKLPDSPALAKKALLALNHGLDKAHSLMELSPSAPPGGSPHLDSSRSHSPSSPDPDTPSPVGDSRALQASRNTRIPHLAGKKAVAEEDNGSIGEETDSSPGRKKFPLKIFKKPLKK
Method in brief: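 Whole-cell recording at room temperature in HEK293 transiently co-expressing CFP-STIM1 and YFP-Orai1. CRAC activated by 20 mM EGTA in the pipette with 10 mM CaCl2 in the bath. Bath then switched to divalent-free solution to carry Na+ current. Test compound (10 μM) applied acutely; current followed over time; n = 4 cells.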

[2] = target: STIM1/Orai1-mediated SOCE (Rattus norvegicus, UniProt Q5M848); assay: Fura-2 Ca2+ re-addition, thapsigargin-depleted native RBL-2H3 cells
Chain of STIM1/Orai1-mediated SOCE (Q5M848 whole entry, the tested form may be a part): as the sequence (Q5M848 whole entry) above
Method in brief: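 Native RBL-2H3 cells were loaded with 2 μM Fura-2-AM for 45 min and perfused in Ca2+-free extracellular solution at room temperature. Stores depleted with 1 μM thapsigargin for 5 min. Test compound present ≥5 min before and throughout. Ca2+ entry evoked by 2 mM Ca2+ re-addition; 340/380 nm ratio read (510 nm emission). Inhibition expressed as % of control peak entry. IC50 by 4-parameter logistic fit; 3–5 experiments, 29–80 cells.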

CCOC(=O)c1cnn(-c2ccc(NC(=O)C(Cl)=C(Cl)Cl)cc2)c1C(F)(F)F [Pyr3, ethyl 1-(4-(2,3,3-trichloroacrylamido)phenyl)-5-(trifluoromethyl)-1H-pyrazole-4-carboxylate]
Effect on NFAT translocation (NFAT): clearly inhibited NFAT translocation
Effect on TRPC3 Ca2+ entry-mediating conductance (TRPC3): completely eliminated
Effect on ionomycin-initiated degranulation (RBL-2H3 cells; 3 μM): substantially reduced degranulation
Effect on ionomycin-initiated degranulation (RBL-2H3 cells; 10 μM): suppressed responses down to basal levels
Effect on CRAC Ca2+ entry-mediating conductance [1]: completely eliminated
Effect on native CRAC currents upon acute administration ([1]; acute administration, 3 μM, native RBL-2H3 cells): rapidly suppresses
Effect on divalent-free sodium current through CRAC pore (STIM1/Orai1; 10 μM, divalent-free conditions): affecting sodium influx through it
Effect on reconstituted CRAC pore currents upon acute administration (STIM1/Orai1; HEK293 expressing STIM1 and Orai1, passive store depletion with EGTA): acutely blocks a reconstituted CRAC pore in a dose-dependent, non-reversible manner

Cc1nnsc1C(=O)Nc1ccc(-n2nc(C(F)(F)F)cc2C(F)(F)F)cc1 [Pyr2, N-(4-(3,5-bis(trifluoromethyl)-1H-pyrazole-1-yl)phenyl)-4-methyl-1,2,3-thiadiazole-5-carboxamide]
Effect on NFAT translocation (NFAT): clearly inhibited NFAT translocation
Effect on TRPC3 Ca2+ entry-mediating conductance (TRPC3): completely eliminated
IC50 [2]: 590 nM
Higher potency in SOCE model than in TRPC3-ROCE model, orders of magnitude ([2]; RBL-2H3 SOCE vs TRPC3 ROCE): 0.85 OM
Higher potency in SOCE model than in TRPC3-ROCE model ([2]; ratio of IC50 values, RBL-2H3 SOCE vs TRPC3 ROCE): sevenfold
Effect on ionomycin-initiated degranulation (RBL-2H3 cells; 3 μM): substantially reduced degranulation
Effect on ionomycin-initiated degranulation (RBL-2H3 cells; 10 μM): suppressed responses down to basal levels
Effect on CRAC Ca2+ entry-mediating conductance [1]: completely eliminated
